# From PubChem BioAssay
# Rows were chosen to be rich in hits. Some 1% of all compounds tested hit in one or more screens of this group.
# PERK inh: inhibitors of human PERK kinase. CHO PERK-DD fusion, SEAP luminescence translation reporter. inhibition, % at 5.6 µM. 220,000 tested, 0.17% active. AID 1416;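 active means inhibition above the mean inhibition of all tested compounds plus 3 SD, set separately per screening campaign, cut at about 2.9% in these data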;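 further: PERK kinase domain activated by AP20187 dimerizer at 100 nM; 0% = DMSO with dimerizer and 100% = rapamycin at 8.4 µM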
# TNF necrop inh: blocks TNF-alpha induced death of Jurkat FADD-/- cells. activation (protection from cell death), % at 10 µM. Jurkat FADD-/- TNF necroptosis rescue, ATP luminescence, 24 h; 0 = TNF only, 100 = no-TNF cells. 220,000 tested, 0.068% active;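 active means activation, meaning protection from cell death, of at least 50% relative to plate controls; inactive means activation below 50%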;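 further: necroptosis triggered by 40 ng/mL TNF-alpha added together with compound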
# Rad51 HR inh: Rad51 (human) homologous recombination inhibition; Q06609; hRad51 DNA strand exchange, fluorescence dequenching; inhibition, % at 10 µM; 200,000 tested, 0.085% active; AID 1385;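 active means inhibition above 40% at the single screening dose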;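 further: 0% = DMSO control wells and 100% = blanks with heterologous ssDNA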
# Target sequence (Q06609 whole entry, looked up): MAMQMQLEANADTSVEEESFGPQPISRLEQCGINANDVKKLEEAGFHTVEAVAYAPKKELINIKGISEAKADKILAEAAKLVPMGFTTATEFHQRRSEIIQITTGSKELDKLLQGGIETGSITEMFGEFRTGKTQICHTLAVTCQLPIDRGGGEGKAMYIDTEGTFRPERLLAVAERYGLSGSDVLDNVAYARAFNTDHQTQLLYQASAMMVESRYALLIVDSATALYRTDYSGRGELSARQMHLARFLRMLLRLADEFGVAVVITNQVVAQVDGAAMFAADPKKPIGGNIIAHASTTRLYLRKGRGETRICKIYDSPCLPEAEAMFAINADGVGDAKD
#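 System: human Rad51 nucleoprotein filaments preassembled on unlabelled ssDNA. Reagent: labelled 47-mer dsDNA for strand exchange. Schedule: 30-min compound preincubation and 15-min exchange, both room temperature. Measured by: FRET fluorescence dequenching, excitation 485 nm, emission 520 nm. Read-out: Fluorescence-based percent inhibition, control- and blank-normalised. Benchmarks: plate controls and plate blanks.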
# HMGR II inh: inhibitors of class II HMG-CoA reductase from Enterococcus faecalis | purified E. faecalis HMGR, NADPH absorbance 340 nm kinetic | 190,000 tested, 0.41% active | AID 1066 | inhibition, % at 10 µM;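 active means inhibition above a set limit, the median over all tested compounds plus 3 SD, cut at about 9.5% in these data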;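 further: enzyme runs in reverse so mevalonate oxidation gives rising NADPH absorbance; 0% = complete reaction with DMSO and 100% = background rate lacking mevalonate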
# L929 necroptosis: blocks zVAD induced death of L929 cells; L929 zVAD necroptosis rescue, ATP luminescence, 24 h; with zVAD 60 µM; viability rescue, % at 10 µM; 220,000 tested, 0.38% active; AID 1377;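 active means activation, scaled between plate controls, above about 75%, limit read from the data; inactive means activation under that limit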;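 further: 0% = zVAD with DMSO and 100% = DMSO alone without zVAD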
# zVAD death conf: confirmed blocker of zVAD induced death in L929 cells | shares compounds with L929 necroptosis | L929 zVAD-induced necroptosis rescue, ATP luminescence, 24 h | activation (protection from necroptosis), % at 10 µM | 760 tested, 16% active | AID 463117;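 active means mean protection from necroptosis of at least 50% over duplicate tests; inactive means mean protection below 50%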;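 further: 0% = cells with zVAD alone and 100% = vehicle cells without zVAD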
# An asterisk follows results filed as active; . = no result given.
SMILES,PERK inh,TNF necrop inh,Rad51 HR inh,HMGR II inh,L929 necroptosis,zVAD death conf
C/C(=N\N=C(N)N)c1ccc(C)c(C)c1,0,1,.,.,1,.
CCc1cc(C(=O)c2ccc(OC)cc2)c(NC(=O)CC(C)(C)CC(=O)O)s1,0,1,0,.,0,.
CNS(=O)(=O)c1ccc2nc(NC(=O)/C=C/c3ccco3)sc2c1,1,0,-24,-3,76*,2
C=CCN(CC=C)CCOc1ccc(C)cc1[N+](=O)[O-],0,-1,21,-1,0,.
CC(C)(C)c1ccc(/C=N/N2CCN(c3ccccn3)CC2)cc1,1,10,3,.,82*,31
CCc1c(C)[nH]c(C(=O)OCc2ccccc2)c1C,1,1,0,-1,86*,8
CC(=O)c1cnc(Nc2ccc(C)cc2)s1,1,14,8,-1,84*,3
CC(=O)NS(=O)(=O)c1ccc(NC(=O)c2oc3c(Cl)cccc3c2C)cc1,1,0,-6,.,1,.
CC(=O)Nc1ccccc1C(=O)C(=O)Nc1ccc(C(=O)N2CCOCC2)cc1,1,0,6,-2,1,.
C=CCOc1ccc(/C=N/Nc2ccccn2)cc1OC,0,8,-24,-7,85*,1
O=C(Oc1ccc(-c2cnc3ccccc3n2)cc1)c1ccc(Br)o1,0,0,4,2,85*,6
CCOC(=O)C1C(=O)NC(SCC(=O)Nc2nccs2)=C(C#N)C1c1ccccc1OCC (centres undefined),0,16,3,-1,88*,67*
Cc1ccc2nc(-c3ccsc3)c(NC3CCCC3)n2c1,1,0,-4,1,0,.
Cn1nc(C(C)(C)C)cc1NC(=O)Nc1ccc(Cl)cc1,1,6,16,.,82*,55*
CCCOc1ccc(/C=N/Nc2ccccn2)cc1OC,0,10,-5,-4,60,.
C/C(=N\OCc1ccccc1C#N)c1cc2ccccc2o1,0,0,-1,-3,0,.
COc1ccc(S(=O)(=O)Nc2cccc(/C=C/C(=O)O)c2)cc1,1,0,8,-6,0,.
Cc1cc(C(=O)N/N=C/c2ccc(-c3cccc(Cl)c3)o2)n[nH]1,0,23,-14,.,75*,7
CCOC(Cn1ccc(=O)[nH]c1=O)OCC,1,1,12,.,1,.
C/C(=N/NC(=O)CNC(=O)c1ccncc1)c1ccco1,0,5,5,.,1,.
Cc1cc(OC(=O)c2c(C)cc(OC(=O)c3c(C)cc(O)cc3O)cc2O)cc(O)c1C(=O)O,.,.,0,.,.,.
Clc1ccc(/C=N/Nc2ncnc3nc[nH]c23)cc1,0,-10,17,.,78*,43
O=C(NC(=S)NCc1nc2ccccc2[nH]1)c1ccccc1F,0,3,11,-6,12,.
CC(C)(C)NC(=O)Cn1nnc(-c2ccc(S(C)(=O)=O)cc2)n1,0,1,-22,0,0,.
S=C(NCCCn1ccnc1)Nc1cccc(Cl)c1,0,-1,.,-6,0,.
SMILES,PERK inh,TNF necrop inh,Rad51 HR inh,HMGR II inh,L929 necroptosis,zVAD death conf
NNC(=O)c1csc(-c2ccc(C(F)(F)F)cc2Cl)n1,0,3,20,.,1,.
O=C(O)C[C@H]1c2cc(C(F)(F)F)ccc2S(=O)(=O)N1Cc1ccccc1,.,.,5,.,.,.
CCN(CC)CCOc1c(Br)ccc2c1sc1nc3n(c(=O)c12)CCC3,0,-6,-2,-5,81*,21
O=C(Cn1nnc(-c2ccc(Cl)cc2)n1)NC1CC2CCC1C2 (centres undefined),0,1,0,2,83*,10
CC(=O)N(C)c1ccc(NC(=O)Nc2ccc(C)cc2)cc1,0,-1,1,-1,77*,37
CCCCNC(=O)Nc1nc2ccc(CC)cc2s1,0,8,0,7,78*,2
CCc1nc(SCC(=O)Nc2ccc(N(C)C)cc2)c2ccccc2n1,-1,-1,11,.,2,.
CC12CCC(C(=O)N3CCC(Cc4ccccc4)CC3)(C(=O)C1=O)C2(C)C (centres undefined),2,1,-5,-4,2,.
